# ADAM17 inh = ADAM17 inhibitors, primary screen, biochemical, QFRET | recombinant ADAM17, EDANS/DABCYL FRET peptide cleavage | hit rate 0.83% among 370,000 | inhibition, % at 6.95 µM | Disintegrin and metalloproteinase domain-containing protein 17 (Homo sapiens), P78536 | AID 720648, 2013;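 active = inhibition above the mean of compounds lying between control limits plus 3 SD, set per campaign, cut at about 8.5% in these data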;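 note: 0% = DMSO-only wells as the low control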
# NR2E3 ag-1 = NR2E3 agonists in two-hybrid cells, primary screen, cell-based, luminescence, CHO-S, Gal4-NCOR/VP16-NR2E3 | Photoreceptor-specific nuclear receptor (Homo sapiens), Q9Y5X4 | luciferase | inhibition of corepressor binding, % at 3.98 µM | hit rate 0.35% among 360,000;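 active = inhibition above the mean of all tested compounds plus 3 SD, cut at about 70% in these data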;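 note: 0% = DMSO with NR2E3 transfected cells and 100% = cells lacking NR2E3 construct; higher means lower luciferase signal from less NR2E3 corepressor binding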
# Target sequence (Q9Y5X4 whole entry, looked up, the tested form may be a part): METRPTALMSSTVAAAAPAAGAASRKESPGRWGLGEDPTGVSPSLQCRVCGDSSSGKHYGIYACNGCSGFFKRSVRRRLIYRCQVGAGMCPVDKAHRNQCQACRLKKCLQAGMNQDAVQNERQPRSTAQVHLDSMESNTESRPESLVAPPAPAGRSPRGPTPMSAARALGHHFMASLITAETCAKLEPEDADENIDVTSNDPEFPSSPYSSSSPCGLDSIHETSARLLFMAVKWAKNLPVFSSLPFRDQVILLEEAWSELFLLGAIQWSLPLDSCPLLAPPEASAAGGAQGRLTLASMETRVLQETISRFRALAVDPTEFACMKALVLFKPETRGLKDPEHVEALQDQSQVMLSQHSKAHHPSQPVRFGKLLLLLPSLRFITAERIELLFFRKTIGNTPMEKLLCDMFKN
# GASC-1 inh = inhibitors of GASC-1 histone demethylase, primary screen, biochemical, fluorescence, DELFIA europium | GST-JMJD2C(1-420) H3K9me3 demethylation | inhibition, % at 2.35 µM | hit rate 0.069% among 330,000 | Lysine-specific demethylase 4C (Homo sapiens), Q9H3R0 | AID 2099, 2009;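 active = more than half of a compound's replicate wells show inhibition beyond 50%, single wells judged on their own value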;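 note: signal counts dimethyl H3K9 product captured on neutravidin plate; 0% = median of DMSO wells and 100% = 0.3 times that DMSO median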
# NR2E3 ag-2 = inhibitors of NR2E3-RetCOR corepressor binding, primary screen, NR2E3 agonist project, biochemical, TR-FRET, GST-NR2E3, biotin-RetCOR; AID 2300, 2010; hit rate 0.12% among 320,000; inhibition of corepressor binding, % at 4.78 µM; 1536-well; Photoreceptor-specific nuclear receptor (Homo sapiens), Q9Y5X4;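 active = percent inhibition above the cutoff of mean plus 3 SD of all tested compounds, set per screening campaign, cut at about 20% in these data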;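 note: 0% = DMSO wells and 100% = biotin wells as full block of FRET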
#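 Assay system: NR2E3–RetCOR corepressor complex. Quantity: 1.35 nM GST-NR2E3. Buffer or medium: pH 7.5 Tris-based buffer. Reagent: biotinylated RetCOR corepressor at 7 nM final. Schedule: 5 h at 4 °C. Detection: TR-FRET, emission read at 617 and 671 nm. Replicates: one well per compound, singlicate testing.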
# ADAM10 inh = human ADAM10 inhibitors, primary screen, biochemical, QFRET, HTS; AID 720582, 2013; hit rate 0.62% among 370,000; inhibition, % at 7 µM; recombinant ADAM10, EDANS/DABCYL FRET peptide cleavage, 3 h; Disintegrin and metalloproteinase domain-containing protein 10 (Homo sapiens), O14672;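 active = inhibition above a per-campaign cutoff equal to the mean of compounds falling between control-based bounds plus 3 SD, cut at about 20% in these data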;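 note: 0% = DMSO wells while the 100% control is not disclosed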
# KLK7 zymogen act = proKLK7 zymogen activators, primary screen, biochemical, fluorescence intensity; Kallikrein-7 (Homo sapiens), P49862; hit rate 0.9% among 370,000; activation, % at 7 µM; purified proKLK7, EDANS-DABCYL substrate fluorescence; 100% is mature enzyme control, 0% vehicle; AID 652039, 2013;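 active = activation above the mean of all tested compounds plus 3 SD, computed per campaign excluding outliers beyond control limits, cut at about 13% in these data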
# Target sequence (P49862 whole entry, looked up): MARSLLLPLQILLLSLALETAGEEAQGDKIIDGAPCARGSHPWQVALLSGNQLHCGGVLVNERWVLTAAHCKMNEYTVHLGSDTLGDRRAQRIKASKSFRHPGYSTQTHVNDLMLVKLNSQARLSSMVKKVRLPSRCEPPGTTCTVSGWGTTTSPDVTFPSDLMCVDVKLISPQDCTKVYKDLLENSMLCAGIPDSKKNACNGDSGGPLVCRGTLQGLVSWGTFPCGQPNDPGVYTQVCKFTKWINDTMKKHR
# ADAM10 confirm = human ADAM10 inhibitors, confirmation, biochemical, QFRET, triplicate | shares compounds with ADAM10 inh | ADAM10 QFRET peptide cleavage, EDANS fluorescence | inhibition, % at 6.95 µM | hit rate 1% among 2,100;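 active = inhibition above about 20% chosen separately for each screening run, limit read from the data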;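 note: 0% = DMSO wells and 100% = marimastat wells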
# ADAM17 ctr = ADAM17 inhibitors, counter-screen for ADAM10 exosite inhibitor project, biochemical, QFRET, high throughput; shares compounds with ADAM10 inh; ADAM17 QFRET peptide cleavage, EDANS fluorescence; inhibition, % at 6.95 µM; hit rate 0.5% among 2,100;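 active = mean triplicate inhibition above the solvent-only control wells' mean plus 3 SD, cut at about 12% in these data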;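 note: 0% = DMSO wells and 100% = marimastat wells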
# ADAM10 counter = ADAM10 inhibitors, counter-screen for ADAM17 exosite inhibitor project, biochemical, FRET, human ADAM10. inhibition, % at 6.95 µM. shares compounds with ADAM17 inh. recombinant ADAM10, EDANS/DABCYL FRET peptide cleavage, 3 h. hit rate 47% among 2,900. AID 743256, 2014;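 active = mean inhibition over the triplicate runs exceeds the activity threshold set in the earlier primary screen, cut at about 20% in these data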;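 note: 0% = DMSO wells and 100% = marimastat wells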
# ADAM17 confirm = ADAM17 inhibitors, hit retest, confirmation, biochemical, QFRET peptide cleavage. hit rate 65% among 2,900. inhibition, % at 6.95 µM. shares compounds with ADAM17 inh. recombinant ADAM17, EDANS/DABCYL QFRET peptide cleavage. AID 743257, 2014;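 active = mean inhibition across replicates above the hit cutoff set in the primary screen, cut at about 8.5% in these data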;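 note: 0% = DMSO wells and 100% = marimastat wells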
# * hit, by the source's call; nt = not tested or not shown. This is a sample that favours compounds with a hit; in the whole collection about 2.5% have one here.
SMILES,ADAM17 inh,NR2E3 ag-1,GASC-1 inh,NR2E3 ag-2,ADAM10 inh,KLK7 zymogen act,ADAM10 confirm,ADAM17 ctr,ADAM10 counter,ADAM17 confirm
O=C(NCC(c1ccccc1)c1ccccc1)[C@H](Cc1c[nH]c2ccccc12)NC1(C(=O)NC2CCCCC2)CCC1,14*,nt,nt,nt,24*,nt,7,2,34*,24*
CC(C)(N[C@@H](Cc1c[nH]c2ccccc12)C(=O)NCC(c1ccccc1)c1ccccc1)C(=O)NC1CCCCC1,9.9*,nt,nt,nt,21*,nt,8,3,40*,19*
CC(=O)c1ccc(N2CCC(c3cc(-c4ccc(Cl)cc4Cl)n[nH]3)CC2)c([N+](=O)[O-])c1,13*,29,14,6,20*,0,13,4,44*,21*
COC(=O)C1CN(Cc2cn(Cc3ccc(Cl)cc3)nn2)CCS(=O)(=O)N1Cc1ccc(OC)cc1 (stereo not drawn),-2,nt,nt,nt,-22,0,nt,nt,nt,nt
COc1ccc(OC)c(Nc2ncnc3sccc23)c1,-3,2,17,0,-9,-1,nt,nt,nt,nt
COC(=O)CN1C(=S)N(Cc2ccccc2)C(=O)C1CC(=O)Nc1ccc(Br)cc1 (stereo not drawn),12*,8,1,2,23*,0,4,1,27*,13*
O=S(=O)(c1cc(C(F)(F)F)ccc1Cl)N1CCCCCC1,-1,-5,2,0,-1,0,nt,nt,nt,nt
CCc1c(C)nc2ncnn2c1Nc1ccc(C)cc1,-3,-3,6,3,0,0,nt,nt,nt,nt
O=C(NCCCc1ccccc1)[C@H](Cc1c[nH]c2ccccc12)NC1(C(=O)NCCc2c[nH]c3ccccc23)CCC1,16*,nt,nt,nt,31*,nt,10,3,30*,14*
CC(=O)c1ccc(-c2ccc(C(=O)N3CCN(c4ccc(F)cc4)CC3)o2)cc1,-7,-42,46,3,-57,1,nt,nt,nt,nt
COc1ccc(Cl)cc1NC(=O)COC(=O)CCNS(=O)(=O)c1cccs1,1,1,nt,nt,-5,0,nt,nt,nt,nt
OC(COCC(F)(F)C(F)(F)C(F)(F)C(F)F)Cn1c2ccccc2c2ccccc21 (stereo not drawn),15*,-7,-2,2,34*,-2,12,5,29*,19*
O=C(O)CCC(=O)NNc1ccccc1[N+](=O)[O-],6,-15,12,-4,-7,0,nt,nt,nt,nt
Cc1ccc(S(=O)(=O)N(CC(=O)Nc2cccc(C)c2C)C(=O)N2CCN(C)CC2)cc1,-1,-12,-1,nt,-8,0,nt,nt,nt,nt
O=c1c(O)c(-c2ccc(O)cc2)oc2cc(O)cc(O)c12,8.9*,-46,41,-2,21*,-9,-2,0,-5,3
O=C(NCCc1c[nH]c2ccccc12)OCc1cn(Cc2ccc(F)c(F)c2)nn1,1,nt,nt,nt,2,0,nt,nt,nt,nt
Cc1nn(Cc2ccccc2)c(C)c1/C=N/NC(=O)CNc1cccc(C(F)(F)F)c1,11*,3,13,1,21*,0,4,1,19,10*
CC(O)(Cc1ccccn1)Cc1ccccn1,-2,5,nt,nt,-13,0,nt,nt,nt,nt
Cc1cccc(/C=N/NC(=O)c2ccccc2OCc2cccc(Br)c2)n1,1,4,-2,0,4,0,nt,nt,nt,nt
O=C(CNC(=O)c1ccc(Br)o1)NCC(=O)OCc1ccccc1,5,0,-4,5,-4,0,nt,nt,nt,nt
Cc1noc(C)c1COc1ccc(C(=O)OCC(=O)Nc2cccc(S(=O)(=O)N3CCOCC3)c2)cc1,11*,5,0,-3,25*,0,3,0,29*,13*
O=C(COC(=O)CCCOc1ccc(Cl)cc1Cl)Nc1cccc(Cl)c1,13*,-8,-3,-2,23*,0,9,4,38*,20*
CC(C)(C)OC(=O)N1CCC(N[C@@H](Cc2c[nH]c3ccccc23)C(=O)NCCc2c[nH]c3ccccc23)(C(=O)NC2CCCCC2)CC1,9.2*,nt,nt,nt,26*,nt,9,2,29*,15*
Cc1coc(=N)n1CC(=O)c1ccc(Cl)cc1,-1,-21,nt,nt,-9,-1,nt,nt,nt,nt
CC[C@@]12C(=O)N(c3ccccc3)C(=O)N1[C@H](c1cccc(C)c1)[C@@H]1C(=O)N(Cc3ccccc3)C(=O)[C@@H]12,4,19,0,-1,14,1,nt,nt,nt,nt
CCOC(=O)C1(Cc2ccccc2)CCN(Cc2ccnc3ccccc23)CC1,-1,nt,nt,nt,4,0,nt,nt,nt,nt
CC(O)[C@H]1CNCCN1CC1(c2ccccc2)CC1 (stereo partly drawn),11*,3,6,4,20*,0,2,0,-5,1

# From PubChem BioAssay
